In ChEMBL document CHEMBL1148715, “Liver-targeted prodrugs of 2'-C-methyladenosine for therapy of hepatitis C virus infection” (J Med Chem, 2007):
Converted amounts (≈) assume the structure as drawn.

Experiments:
Hepatocyte = test: Activation of prodrug to corresponding nucleoside triphosphate in Sprague-Dawley rat hepatocytes at 25 uM after 2 hrs; format: cell-based
Method in brief: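 Freshly isolated hepatocytes from fed Sprague–Dawley rats (250–300 g), >85% trypan blue viable, 20 mg/mL wet weight. Incubated 2 h at 37 °C in Krebs–bicarbonate buffer with 20 mM glucose and 1 mg/mL BSA; compound added from DMSO stock. Extract reconstituted in water; 2'-C-methyl-ATP measured by LC-MS/MS against an authentic triphosphate standard.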

Liver = test: Drug level in Sprague-Dawley rat liver at 50 mg/kg, po after 3 hrs; format: ADME, organism-based; design: dose 50 mg/kg, route oral; settings: in vivo
Method in brief: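 Sprague–Dawley rats dosed by oral gavage in PEG-400. Liver (~1 g) taken at 3 h, snap-frozen, then homogenized in 3 volumes ice-cold 70% methanol with 20 mM EDTA/EGTA. Clarified supernatant dried and reconstituted. NTP measured by ion-pair LC-MS/MS ([…]/78.8) against a 0.01–30 μM 2'-C-methyl-ATP calibration curve; reported as nmol/g liver.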

[1] = Aqueous solubility of the compound; format: physicochemical
[2] = Oral bioavailability in Sprague-Dawley rat; format: ADME, organism-based; settings: in vivo
Method in brief: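 Rats given the prodrug iv (10 mg/kg) and orally (50 mg/kg, PEG-400; fasted, food returned a few hours after dosing). Liver NTP followed over time by LC-MS/MS. Bioavailability taken as the ratio of liver NTP AUC, oral versus iv.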

[3] = Chemical stability at pH 7.0; format: physicochemical; settings: buffer
Method in brief: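 Half-life measured in pH 7 buffer at 25 °C.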

[4] = Solubility in citrate buffer at pH 5.1; format: physicochemical

Activity (Hepatocyte) [nmol/g] | Activity (Liver) [nmol/g] | SMILES | other results
73 | 1.6 | CCCCCOC(=O)Nc1ncnc2c1ncn2[C@@H]1O[C@H](COP2(=O)OCCC(c3cccc(Cl)c3)O2)[C@@H](O)[C@@]1(C)O (some centres not stated) | –
389 | 2.9 | C[C@@]1(O)[C@H](O)[C@@H](COP2(=O)OCC[C@@H](c3cccc(Cl)c3)O2)O[C@H]1n1cnc2c(N)ncnc21 (some centres not stated) | –
194 | – | C[C@@]1(O)[C@H](O)[C@@H](COP2(=O)OCCC(c3cncc(Br)c3)O2)O[C@H]1n1cnc2c(N)ncnc21 (some centres not stated) | –
328 | 4.1 | C[C@@]1(O)[C@H](O)[C@@H](COP2(=O)OCCC(c3cccc(F)c3)O2)O[C@H]1n1cnc2c(N)ncnc21 (some centres not stated) | –
328 | – | C[C@@]1(O)[C@H](O)[C@@H](COP2(=O)OCCC(c3ccc(Cl)c(F)c3)O2)O[C@H]1n1cnc2c(N)ncnc21 (some centres not stated) | –
73 | – | Cc1cncc(C2CCOP(=O)(OC[C@H]3O[C@@H](n4cnc5c(N)ncnc54)[C@](C)(O)[C@@H]3O)O2)c1 (some centres not stated) | –
296 | 29.2 | C[C@@]12OC(=O)O[C@@H]1[C@@H](COP1(=O)OCC[C@@H](c3cccc(Cl)c3)O1)O[C@H]2n1cnc2c(N)ncnc21 (some centres not stated) | –
137 | – | C[C@@]1(O)[C@H](O)[C@@H](COP2(=O)OCCC(c3cccc(C#N)c3)O2)O[C@H]1n1cnc2c(N)ncnc21 (some centres not stated) | –
41 | – | C[C@@]1(O)[C@H](O)[C@@H](COP2(=O)OCCC(c3ccc(C#N)cc3)O2)O[C@H]1n1cnc2c(N)ncnc21 (some centres not stated) | –
313 | 22.9 | C[C@@]12OC(=O)O[C@@H]1[C@@H](COP1(=O)OCCC(c3cccc(F)c3)O1)O[C@H]2n1cnc2c(N)ncnc21 (some centres not stated) | –
396 | 2 | C[C@@]1(O)[C@H](O)[C@@H](COP2(=O)OCCC(c3ccc(Cl)c(Cl)c3)O2)O[C@H]1n1cnc2c(N)ncnc21 (some centres not stated) | –
585 | 2.4 | C[C@@]1(O)[C@H](O)[C@@H](COP2(=O)OCCC(c3cc(Cl)cc(Cl)c3)O2)O[C@H]1n1cnc2c(N)ncnc21 (some centres not stated) | –
113 | 11.2 | C[C@@]12OC(=O)O[C@@H]1[C@@H](COP1(=O)OCCC(c3cc(F)cc(F)c3)O1)O[C@H]2n1cnc2c(N)ncnc21 (some centres not stated) | –
323 | 8.2 | C[C@@]1(O)[C@H](O)[C@@H](COP2(=O)OCCC(c3cccc(F)c3F)O2)O[C@H]1n1cnc2c(N)ncnc21 (some centres not stated) | –
73 | – | C[C@@]1(O)[C@H](O)[C@@H](COP2(=O)OCCC(c3cccnc3)O2)O[C@H]1n1cnc2c(N)ncnc21 (some centres not stated) | –
93 | – | COc1cc(C2CCOP(=O)(OC[C@H]3O[C@@H](n4cnc5c(N)ncnc54)[C@](C)(O)[C@@H]3O)O2)ccn1 (some centres not stated) | –
97 | 11.8 | C[C@@]12OC(=O)O[C@@H]1[C@@H](COP1(=O)OCCC(c3ccc(Cl)c(Cl)c3)O1)O[C@H]2n1cnc2c(N)ncnc21 (some centres not stated) | –
49 | 5 | C[C@@]12OC(=O)O[C@@H]1[C@@H](COP1(=O)OCCC(c3cc(Cl)cc(Cl)c3)O1)O[C@H]2n1cnc2c(N)ncnc21 (some centres not stated) | –
117 | 3.1 | CC(C)[C@H](N)C(=O)O[C@@H]1[C@@H](COP2(=O)OCCC(c3cccc(Cl)c3)O2)O[C@@H](n2cnc3c(N)ncnc32)[C@]1(C)O (some centres not stated) | –
185 | 28.3 | C[C@@]12OC(=O)O[C@@H]1[C@@H](COP1(=O)OCC[C@@H](c3ccncc3)O1)O[C@H]2n1cnc2c(N)ncnc21 (some centres not stated) | solubility [1]: 450 µg/mL (≈ 892 µM); bioavailability [2]: 39%; half-life [3]: 13 h; solubility [4]: 450 µg/mL (≈ 892 µM)
139 | – | C[C@@]1(O)[C@H](O)[C@@H](COP2(=O)OCCC(c3cc(F)ccc3F)O2)O[C@H]1n1cnc2c(N)ncnc21 (some centres not stated) | –
122 | – | C[C@@]1(O)[C@H](O)[C@@H](COP2(=O)OCCC(c3ccccc3Br)O2)O[C@H]1n1cnc2c(N)ncnc21 (some centres not stated) | –
250 | 4.1 | C[C@@]1(O)[C@H](O)[C@@H](COP2(=O)OCCC(c3cc(F)cc(F)c3)O2)O[C@H]1n1cnc2c(N)ncnc21 (some centres not stated) | –
93 | – | C[C@@]1(O)[C@H](O)[C@@H](COP2(=O)OCCC(c3ccccn3)O2)O[C@H]1n1cnc2c(N)ncnc21 (some centres not stated) | –
72 | – | C[C@@]1(O)[C@H](O)[C@@H](COP2(=O)OCCC(c3cc(F)ccc3Br)O2)O[C@H]1n1cnc2c(N)ncnc21 (some centres not stated) | –
99 | – | C[C@@]1(O)[C@H](O)[C@@H](COP2(=O)OCCC(c3cccc(Br)c3)O2)O[C@H]1n1cnc2c(N)ncnc21 (some centres not stated) | –
209 | – | C[C@@]1(O)[C@H](O)[C@@H](CO)O[C@H]1n1cnc2c(N)ncnc21 | –
47 | 3.6 | C[C@@]1(O)[C@H](O)[C@@H](COP2(=O)OCC[C@@H](c3ccncc3)O2)O[C@H]1n1cnc2c(N)ncnc21 (single isomer, unassigned) | –
